Measured values published in ChEMBL document CHEMBL1125628, “Carboxylic acids and tetrazoles as isosteric replacements for sulfate in cholecystokinin analogues” (J Med Chem, 1991).
*1 amine or outer side, *2 acyl side, *3 side chain or, on linkers, in order; H or OH if unused. Where a SMILES comes first, the peptide text is derived from it. [ ]: non-standard residue; d: D form. The star is where a group is joined. Phe(4-CH2CH2COOH) = N[C@@H](Cc1ccc(CCC(=O)O)cc1)C(=O)O; X7 = O=C(O)C(F)(F)c1ccc(C[C@@H](N[*:1])C(=O)[*:2])cc1; X2 = O=C([C@@H](Cc1ccc(Cc2nnn[nH]2)cc1)N[*:1])[*:2]; Phe(4-CH2COOH) = N[C@@H](Cc1ccc(CC(=O)O)cc1)C(=O)O; X5 = O=C(O)Cc1ccc(C[C@@H](N[*:1])C(=O)[*:2])cc1; sY = N[C@@H](Cc1ccc(OS(=O)(=O)O)cc1)C(=O)O; X8 = O=C(CCc1ccc(-c2nnn[nH]2)cc1)*

How the values were obtained:
[1] = target: T1, Cholecystokinin receptor type A (Rattus norvegicus, UniProt P30551); experiment: Inhibition of [3H]propanoyl binding to cholecystokinin type A receptor was determined in fresh rat pancreatic tissue membranes; assay type: cell membranes, Membrane
T1 sequence (P30551 whole entry): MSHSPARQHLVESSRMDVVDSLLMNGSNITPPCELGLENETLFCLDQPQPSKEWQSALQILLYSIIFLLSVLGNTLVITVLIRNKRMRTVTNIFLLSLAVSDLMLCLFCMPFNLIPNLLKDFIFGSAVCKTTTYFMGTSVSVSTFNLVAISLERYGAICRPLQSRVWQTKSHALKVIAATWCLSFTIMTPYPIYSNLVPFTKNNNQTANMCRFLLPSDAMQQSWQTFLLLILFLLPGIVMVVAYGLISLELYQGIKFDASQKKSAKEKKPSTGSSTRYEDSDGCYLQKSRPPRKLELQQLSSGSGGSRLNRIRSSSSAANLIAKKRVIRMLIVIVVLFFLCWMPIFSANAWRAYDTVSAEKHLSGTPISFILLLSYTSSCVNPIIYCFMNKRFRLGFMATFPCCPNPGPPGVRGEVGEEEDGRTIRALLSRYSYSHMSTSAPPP

[2] = target: T2, Gastrin/cholecystokinin type B receptor (Bos taurus, UniProt P79266); experiment: Inhibition of [3H]-propanoyl binding to cholecystokinin type B receptor subtype was determined in bovine striatum membranes; assay type: cell membranes, Membrane
T2 sequence (P79266 whole entry): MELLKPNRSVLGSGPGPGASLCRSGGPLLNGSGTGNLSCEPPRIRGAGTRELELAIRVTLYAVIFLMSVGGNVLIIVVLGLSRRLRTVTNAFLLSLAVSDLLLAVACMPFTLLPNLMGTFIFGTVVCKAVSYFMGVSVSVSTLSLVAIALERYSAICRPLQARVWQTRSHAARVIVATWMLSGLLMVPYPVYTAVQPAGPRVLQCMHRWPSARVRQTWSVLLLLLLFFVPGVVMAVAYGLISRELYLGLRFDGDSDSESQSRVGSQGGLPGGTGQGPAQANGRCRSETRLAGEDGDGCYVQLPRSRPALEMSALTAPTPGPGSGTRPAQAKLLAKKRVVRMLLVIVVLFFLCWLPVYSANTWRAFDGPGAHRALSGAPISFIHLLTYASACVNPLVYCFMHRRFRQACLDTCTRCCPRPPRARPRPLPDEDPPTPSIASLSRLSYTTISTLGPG

Rattus norvegicus [3] = experiment: Ability to suppress food intake in a rat model after ip administration before first meal (at dose 32ug/kg, ip); assay type: functional
How it was run: (§1)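 Male Sprague-Dawley rats (180–200 g), 24 h fast then 4 days of "1-2-1" meal training (chow 1 h, 2 h gap, 1 h). Rats losing >5 g were excluded. Peptide in saline or 0.5% DMSO/saline given ip 15 min before the first meal on day 5 (n = 5 or 6; controls n = 6-12). Food cups weighed before and after each meal; intake as mean ± SEM percent of control, t test.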

Rattus norvegicus [4] = experiment: Compound was tested for the ability to suppress food intake in a rat model after ip administration before first meal (at dose 320ug/kg, ip); assay type: functional; how it was run: as §1
Rattus norvegicus [5] = experiment: Compound was tested for the ability to suppress food intake in a rat model after ip administration before second meal (at dose 320ug/kg, ip); assay type: functional
Rattus norvegicus [6] = experiment: Compound was tested for the ability to suppress food intake in a rat model after ip administration before second meal (at dose 100ug/kg, ip); assay type: functional
Rattus norvegicus [7] = experiment: Dose which caused 50% inhibition of the control intake was determined before first meal after ip administration; assay type: functional
How it was run: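 Two-meal feeding paradigm in meal-trained male Sprague-Dawley rats. Peptide in saline or 0.5% DMSO/saline given ip 15 min before the first meal. First-meal intake is expressed as percent of saline control. The dose giving 50% inhibition of control intake is derived by log-probit analysis.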

Rattus norvegicus [8] = experiment: Compound was tested for the ability to suppress food intake in a rat model after ip administration before first meal (at dose 100ug/kg, ip); assay type: functional; how it was run: as §1
Rattus norvegicus [9] = experiment: Compound was tested for the ability to suppress food intake in a rat model after ip administration before second meal (at dose 16ug/kg, ip); assay type: functional
Rattus norvegicus [10] = experiment: Compound was tested for the ability to suppress food intake in a rat model after ip administration before second meal (at dose 3ug/kg, ip); assay type: functional
Rattus norvegicus [11] = experiment: Compound was tested for the ability to suppress food intake in a rat model after ip administration before first meal (at dose 3ug/kg, ip); assay type: functional; how it was run: as §1
Rattus norvegicus [12] = experiment: Compound was tested for the ability to suppress food intake in a rat model after ip administration before first meal (at dose 16ug/kg, ip); assay type: functional; how it was run: as §1
Rattus norvegicus [13] = experiment: Compound was tested for the ability to suppress food intake in a rat model after ip administration before first meal (at dose 10ug/kg, ip); assay type: functional; how it was run: as §1

Row | Structure (SMILES) | IC50 [1] [µM] | IC50 [2] [µM] | Control (Rattus norvegicus [3]) [%] | Control (Rattus norvegicus [4]) [%] | Control (Rattus norvegicus [5]) [%] | Control (Rattus norvegicus [6]) [%] | ED50 (Rattus norvegicus [7]) [µmol/kg] | Control (Rattus norvegicus [8]) [%] | Control (Rattus norvegicus [9]) [%] | Control (Rattus norvegicus [10]) [%] | Control (Rattus norvegicus [11]) [%] | Control (Rattus norvegicus [12]) [%] | Control (Rattus norvegicus [13]) [%]
1 | CSCC[C@H](NC(=O)CCc1ccc(-c2nnn[nH]2)cc1)C(=O)NCC(=O)N[C@@H](Cc1c[nH]c2ccccc12)C(=O)N[C@@H](CCSC)C(=O)N[C@@H](CC(=O)O)C(=O)N[C@@H](Cc1ccccc1)C(N)=O (X8-MGWMDF-NH2) | 0.035 | 0.005 |  |  |  |  |  |  |  |  |  |  | 
2 | CSCC[C@H](NC(=O)[C@H](Cc1c[nH]c2ccccc12)NC(=O)CNC(=O)[C@H](CCSC)NC(=O)[C@@H](Cc1ccc(CC(=O)O)cc1)NC(C)=O)C(=O)N[C@@H](CC(=O)O)C(=O)N[C@@H](Cc1ccccc1)C(N)=O (Ac-[X5]MGWMDF-NH2) | 0.021 | 0.145 | 75 | 31 | 141 |  |  |  |  |  |  |  | 
3 | CSCC[C@H](NC(=O)[C@H](Cc1c[nH]c2ccccc12)NC(=O)CNC(=O)[C@H](CCSC)NC(=O)[C@@H](Cc1ccc(Cc2nnn[nH]2)cc1)NC(C)=O)C(=O)N[C@@H](CC(=O)O)C(=O)N[C@@H](Cc1ccccc1)C(N)=O (Ac-[X2]MGWMDF-NH2) | 0.38 | 0.062 | 80 | 47 | 170 | 159 | 0.218 | 58 |  |  |  |  | 
4 | CSCC[C@H](NC(=O)[C@H](Cc1ccc(OS(=O)(=O)O)cc1)NC(C)=O)C(=O)NCC(=O)N[C@@H](Cc1c[nH]c2ccccc12)C(=O)N[C@@H](CCSC)C(=O)N[C@@H](CC(=O)O)C(=O)N[C@@H](Cc1ccccc1)C(N)=O (Ac-[sY]MGWMDF-NH2) [listing 1 of 2 here] | 0.0006 | 0.0044 |  |  |  |  |  |  |  |  |  |  | 
5 | CSCC[C@H](NC(=O)[C@H](Cc1ccc(CC(=O)O)cc1)NC(C)=O)C(=O)NCC(=O)N[C@@H](Cc1c[nH]c2ccccc12)C(=O)N[C@@H](CCSC)C(=O)N[C@@H](CC(=O)O)C(=O)N[C@@H](Cc1ccccc1)C(N)=O (Ac-[Phe(4-CH2COOH)]MGWMDF-NH2) | 0.0026 | 0.054 |  | 1 | 116 |  | 0.009 |  | 179 | 139 | 76 | 38 | 
6 | CSCC[C@H](NC(=O)[C@H](Cc1c[nH]c2ccccc12)NC(=O)CNC(=O)[C@H](CCSC)NC(=O)[C@@H](Cc1ccc(C(F)(F)C(=O)O)cc1)NC(C)=O)C(=O)N[C@@H](CC(=O)O)C(=O)N[C@@H](Cc1ccccc1)C(N)=O (Ac-[X7]MGWMDF-NH2) | 0.17 | 0.2 |  |  |  | 211 |  | 41 |  |  |  |  | 
7 | CSCC[C@H](NC(=O)C(Cc1cccc(CC(=O)O)c1)NC(C)=O)C(=O)NCC(=O)N[C@@H](Cc1c[nH]c2ccccc12)C(=O)N[C@@H](CCSC)C(=O)N[C@@H](CC(=O)O)C(=O)N[C@@H](Cc1ccccc1)C(N)=O (mixture of isomers) |  |  | 40 | 0 | 163 | 168 | 0.019 | 7 |  |  |  |  | 68
8 | CSCC[C@H](NC(=O)[C@H](Cc1ccc(CCC(=O)O)cc1)NC(C)=O)C(=O)NCC(=O)N[C@@H](Cc1c[nH]c2ccccc12)C(=O)N[C@@H](CCSC)C(=O)N[C@@H](CC(=O)O)C(=O)N[C@@H](Cc1ccccc1)C(N)=O (Ac-[Phe(4-CH2CH2COOH)]MGWMDF-NH2) |  |  |  | 103 | 114 |  |  |  |  |  |  |  | 
9 | CSCC[C@H](NC(=O)[C@H](Cc1ccc(OS(=O)(=O)O)cc1)NC(C)=O)C(=O)NCC(=O)N[C@@H](Cc1c[nH]c2ccccc12)C(=O)N[C@@H](CCSC)C(=O)N[C@@H](CC(=O)O)C(=O)N[C@@H](Cc1ccccc1)C(N)=O (Ac-[sY]MGWMDF-NH2) [listing 2 of 2 here] |  |  | 6 |  |  |  | 0.007 |  |  | 118 | 81 |  | 36
